Source: ChEMBL document CHEMBL3627690, “Scaffold-Hopping and Structure-Based Discovery of Potent, Selective, And Brain Penetrant N-(1H-Pyrazol-3-yl)pyridin-2-amine Inhibitors of Dual Leucine Zipper Kinase (DLK, MAP3K12)” (J Med Chem, 2015)
Active and inactive are the calls of the source. No cut-off for these calls is given here.

Columns and labels:
[1] = target: Serine/threonine-protein kinase Chk1 (Homo sapiens) (UniProt O14757); assay: Inhibition of CHK1 (unknown origin) at 1 uM by FRET method
Sequence of Serine/threonine-protein kinase Chk1 (Homo sapiens) (O14757 whole entry): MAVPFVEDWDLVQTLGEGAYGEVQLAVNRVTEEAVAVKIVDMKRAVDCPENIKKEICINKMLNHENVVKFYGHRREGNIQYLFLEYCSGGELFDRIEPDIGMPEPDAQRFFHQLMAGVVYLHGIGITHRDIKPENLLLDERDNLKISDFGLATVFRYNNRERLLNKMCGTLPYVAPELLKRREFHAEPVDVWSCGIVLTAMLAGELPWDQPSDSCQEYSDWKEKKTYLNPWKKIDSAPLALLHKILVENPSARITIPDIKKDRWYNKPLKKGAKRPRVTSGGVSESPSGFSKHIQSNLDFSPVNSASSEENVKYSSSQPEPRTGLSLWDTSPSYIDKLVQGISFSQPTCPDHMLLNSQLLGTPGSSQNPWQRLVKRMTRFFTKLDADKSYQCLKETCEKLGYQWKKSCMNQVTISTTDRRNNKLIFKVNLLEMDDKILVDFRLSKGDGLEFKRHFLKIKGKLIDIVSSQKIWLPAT
Procedure, shortened: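 SelectScreen panel of 58 kinases, each tested at a single 1 µM compound concentration. Read-out was Z′-LYTE FRET of labeled peptide phosphorylation, run by the vendor's protocols, reported as percent inhibition.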

Mus musculus = assay: Reduction of p-c-Jun level in retina of optic nerve crush injury mouse model at 75 mg/kg, po administered 30 mins prior to nerve crush injury measured at 6 hrs by MSD ELISA; assay type: functional, organism-based
Procedure, shortened: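 C57/Bl6 mice were dosed orally with a methylcellulose suspension or vehicle 30 min before optic nerve crush. Retinal p-c-Jun was measured 6 h after injury by MSD ELISA. Values are expressed relative to uncrushed vehicle controls as mean ± SEM with individual animals.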

[2] = target: Mitogen-activated protein kinase 14 (Homo sapiens) (UniProt Q16539); assay: Inhibition of p38alpha (unknown origin) at 1 uM by FRET method
Sequence of Mitogen-activated protein kinase 14 (Homo sapiens) (Q16539 whole entry): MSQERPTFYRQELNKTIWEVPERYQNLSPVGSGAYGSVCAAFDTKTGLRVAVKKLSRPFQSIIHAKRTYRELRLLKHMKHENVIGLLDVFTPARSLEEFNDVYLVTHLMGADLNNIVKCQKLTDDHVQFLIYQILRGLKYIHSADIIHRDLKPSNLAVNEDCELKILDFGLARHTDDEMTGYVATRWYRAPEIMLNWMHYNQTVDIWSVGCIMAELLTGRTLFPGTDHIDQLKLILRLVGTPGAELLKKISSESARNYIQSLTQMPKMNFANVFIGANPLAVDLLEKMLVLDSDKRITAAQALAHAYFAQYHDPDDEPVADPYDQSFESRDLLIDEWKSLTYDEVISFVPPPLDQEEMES
Procedure, shortened: (§1)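 Single-point screen at 1 uM against a panel of 58 representative kinases. Readout was labeled-peptide phosphorylation by FRET (Z′-LYTE), using the vendor's protocols.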

[3] = target: cAMP-dependent protein kinase (PKA) (Homo sapiens) (UniProt P22694+P17612+P22612); assay: Inhibition of PKA (unknown origin) at 1 uM by FRET method; assay type: protein assay; procedure, shortened: as §1

N#Cc1ccnc(Nc2cc(C3CCN(C4COC4)CC3)n(C3CCCC3)n2)c1
inhibition [1]: -2.3%
Activity (Mus musculus): Active
inhibition [2]: 14.6%
inhibition [3]: 4%
